Measurements as given in publication PMC6460348 (ChemistryOpen, 2019).

Molecular target: wild type XIAP‐BIR1 (Homo sapiens, UniProt P98170)
Test: MicroScale Thermophoresis
Assay type: binding
Summary of the method: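 Human XIAP-BIR1 domain (wild type, or R62S, D71A, R82S or V86E point mutant made by site-directed mutagenesis), expressed from pET28b and purified. Lysines were covalently dye-labelled, and protein was held at 100 nM. Test compound was added as a two-fold series, final 30 nM–1.0 mM or 300 nM–10 mM. Assay at 24 °C in 50 mM Tris-HCl pH 8, 200 mM NaCl, 10 % glycerol, 10 mM DTT, 0.05 % Tween20, with 20 % LED and medium MST power. Kd was fitted from unbound/bound response values.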

wild type XIAP‐BIR1, sequence (P98170 10-99 limits assumed): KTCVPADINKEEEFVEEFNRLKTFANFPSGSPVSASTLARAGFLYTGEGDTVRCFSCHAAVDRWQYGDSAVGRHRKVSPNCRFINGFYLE

- Kd: 612 ± 109 µM
SMILES: Cc1ccc(C(=O)Nc2ccc(S(=O)(=O)O)c3cc(S(=O)(=O)O)cc(S(=O)(=O)O)c23)cc1NC(=O)c1cccc(NC(=O)Nc2cccc(C(=O)Nc3cc(C(=O)Nc4ccc(S(=O)(=O)O)c5cc(S(=O)(=O)O)cc(S(=O)(=O)O)c45)ccc3C)c2)c1 [Suramin]
